According to ChEMBL document CHEMBL4265871, “Novel alkylated azoles as potent antifungals” (Eur J Med Chem, 2017):
Values after ≈ are worked out from the molar mass of the structure shown.

Legend:
Candida albicans [1] = experiment: Antifungal activity against Candida albicans ATCC 10231 incubated for 48 hrs by modified CLSI M27-A3 protocol based method; assay type: functional; conditions: ATCC 10231, 48 h, read-out: MIC100
Method in brief: (§1)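 For C. albicans ATCC 10231, C. krusei ATCC 6258 and C. parapsilosis ATCC 22019, MIC-0 was read, meaning complete growth inhibition. For azole controls, MIC-2 (50% growth inhibition) was reported instead. Caspofungin and voriconazole were tested here; other controls came from earlier work.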

Candida albicans [2] = experiment: Antifungal activity against Candida albicans ATCC 64124 incubated for 48 hrs by modified CLSI M27-A3 protocol based method; assay type: functional; conditions: ATCC 64124, 48 h
Candida albicans [3] = experiment: Antifungal activity against ITC and FLC-susceptible Candida albicans ATCC MYA-2876 incubated for 48 hrs by modified CLSI M27-A3 protocol based method; assay type: functional; conditions: ATCC MYA-2876, 48 h
Method in brief: (§2)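 Because these Candida strains show trailing growth, MIC-2 was read, meaning 50% growth inhibition. Caspofungin and voriconazole were tested here; other controls came from earlier work.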

Candida albicans [4] = experiment: Antifungal activity against ITC and FLC-susceptible Candida albicans ATCC MYA-2310 incubated for 48 hrs by modified CLSI M27-A3 protocol based method; assay type: functional; conditions: ATCC MYA-2310, 48 h
Candida albicans [5] = experiment: Antifungal activity against ITC and FLC-resistant Candida albicans ATCC MYA-1003 incubated for 48 hrs by modified CLSI M27-A3 protocol based method; assay type: functional; conditions: ATCC MYA-1003, 48 h; method in brief: as §2
Candida parapsilosis = experiment: Antifungal activity against Candida parapsilosis ATCC 22019 incubated for 48 hrs by modified CLSI M27-A3 protocol based method; assay type: functional; conditions: Lodderomyces parapsilosis, ATCC 22019, 48 h; read-out: MIC100; method in brief: as §1
Aspergillus flavus = experiment: Antifungal activity against Aspergillus flavus ATCC MYA-3631 incubated for 48 hrs by CLSI M38-A2 protocol based method; assay type: functional; conditions: ATCC MYA-3631, 48 h, read-out: MIC100
Aspergillus nidulans = experiment: Antifungal activity against Aspergillus nidulans ATCC 38163 incubated for 48 hrs by CLSI M38-A2 protocol based method; assay type: functional; conditions: ATCC 38163, 48 h, read-out: MIC100
[6] = Toxicity in human A549 cells assessed as reduction in cell viability incubated for 24 hrs by resazurin dye based assay
Method in brief: (§3)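 Toxicity tested in the nucleated lines A549 and BEAS-2B to give EC50 values. Selectivity index is EC50 against the mammalian line divided by the MIC against a given fungal strain.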

[7] = Toxicity in human BEAS2B cells assessed as reduction in cell viability incubated for 24 hrs by resazurin dye based assay; conditions: BEAS-2B cells; method in brief: as §3
[8] = Hemolytic activity in mouse erythrocytes assessed as hemolysis level at 15.6 ug/ml incubated for 1 hr at 37 degC; assay type: ADME, cell-based, Erythrocyte; conditions: read-out: Activity
Method in brief: (§4)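 Mouse erythrocytes incubated 1 h at 37 °C with test agents over 1.95 to 125 µg/mL. Percent lysis is read for each concentration.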

[9] = Hemolytic activity in mouse erythrocytes assessed as hemolysis level at 31.3 ug/ml incubated for 1 hr at 37 degC; assay type: ADME, cell-based, Erythrocyte; conditions: read-out: Activity; method in brief: as §4
[10] = Hemolytic activity in mouse erythrocytes assessed as hemolysis level at 125 ug/ml incubated for 1 hr at 37 degC; assay type: ADME, cell-based, Erythrocyte; conditions: read-out: Activity; method in brief: as §4
[11] = Selectivity index, ratio of EC50 for toxicity in human A549 cells to MIC100 for antifungal activity against Candida albicans ATCC 10231; assay type: cell-based; conditions: read-out: Selectivity Index
Method in brief: (§5)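 Selectivity index is the EC50 against the mammalian line (A549 or BEAS-2B) divided by the MIC against the given fungal strain.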

[12] = Selectivity index, ratio of EC50 for toxicity in human BEAS2B cells to MIC50 for antifungal activity against Candida albicans ATCC 64124; assay type: cell-based; conditions: BEAS-2B cells, read-out: Selectivity Index; method in brief: as §5
[13] = Selectivity index, ratio of EC50 for toxicity in human BEAS2B cells to MIC100 for antifungal activity against Candida albicans ATCC 10231; assay type: cell-based; conditions: BEAS-2B cells, read-out: Selectivity Index; method in brief: as §5
[14] = Selectivity index, ratio of EC50 for toxicity in human A549 cells to MIC50 for antifungal activity against ITC and FLC-susceptible Candida albicans ATCC MYA-2876; assay type: cell-based; conditions: read-out: Selectivity Index; method in brief: as §5
[15] = Selectivity index, ratio of EC50 for toxicity in human A549 cells to MIC50 for antifungal activity against ITC and FLC-resistant Candida albicans ATCC MYA-90819; assay type: cell-based; conditions: read-out: Selectivity Index; method in brief: as §5
[16] = Selectivity index, ratio of EC50 for toxicity in human A549 cells to MIC50 for antifungal activity against ITC and FLC-susceptible Candida albicans ATCC MYA-2310; assay type: cell-based; conditions: read-out: Selectivity Index; method in brief: as §5
[17] = Selectivity index, ratio of EC50 for toxicity in human A549 cells to MIC50 for antifungal activity against ITC and FLC-resistant Candida albicans ATCC 1237; assay type: cell-based; conditions: read-out: Selectivity Index; method in brief: as §5
[18] = Selectivity index, ratio of EC50 for toxicity in human A549 cells to MIC50 for antifungal activity against ITC and FLC-resistant Candida albicans ATCC MYA-1003; assay type: cell-based; conditions: read-out: Selectivity Index; method in brief: as §5
[19] = Selectivity index, ratio of EC50 for toxicity in human BEAS2B cells to MIC50 for antifungal activity against ITC and FLC-resistant Candida albicans ATCC MYA-1003; assay type: cell-based; conditions: BEAS-2B cells, read-out: Selectivity Index; method in brief: as §5
[20] = Selectivity index, ratio of EC50 for toxicity in human BEAS2B cells to MIC50 for antifungal activity against Candida glabrata ATCC 2001; assay type: cell-based; conditions: BEAS-2B cells, read-out: Selectivity Index; method in brief: as §5
[21] = Selectivity index, ratio of […] for toxicity in human A549 cells to MIC50 for antifungal activity against Aspergillus flavus ATCC MYA-3631; assay type: cell-based; conditions: read-out: Selectivity Index
[22] = Selectivity index, ratio of […] for toxicity in human BEAS2B cells to MIC50 for antifungal activity against Aspergillus flavus ATCC MYA-3631; assay type: cell-based; conditions: BEAS-2B cells, read-out: Selectivity Index
[23] = Selectivity index, ratio of […] for toxicity in human A549 cells to MIC50 for antifungal activity against Aspergillus nidulans ATCC 38163; assay type: cell-based; conditions: read-out: Selectivity Index
[24] = Selectivity index, ratio of […] for toxicity in human A549 cells to MIC50 for antifungal activity against Aspergillus terreus ATCC MYA-3633; assay type: cell-based; conditions: read-out: Selectivity Index
[25] = Selectivity index, ratio of […] for toxicity in human BEAS2B cells to MIC50 for antifungal activity against Aspergillus terreus ATCC MYA-3633; assay type: cell-based; conditions: BEAS-2B cells, read-out: Selectivity Index
in vitro = conditions: mouse, mouse erythrocytes
[26] = Selectivity index, ratio of EC50 for toxicity in human A549 cells to MIC50 for antifungal activity against Candida krusei ATCC 6258
[27] = Selectivity index, ratio of EC50 for toxicity in human BEAS2B cells to MIC50 for antifungal activity against Candida krusei ATCC 6258; conditions: BEAS-2B cells
[28] = Selectivity index, ratio of EC50 for toxicity in human A549 cells to MIC for antifungal activity against Candida parapsilosis ATCC 22019
[29] = Selectivity index, ratio of EC50 for toxicity in human BEAS2B cells to MIC for antifungal activity against Candida parapsilosis ATCC 22019; conditions: BEAS-2B cells

SMILES | MIC (Candida albicans [1]) | MIC50 (Candida albicans [2]) | MIC50 (Candida albicans [3]) | MIC50 (Candida albicans [4]) | MIC50 (Candida albicans [5]) | MIC (Candida parapsilosis) | MIC (Aspergillus flavus) | MIC (Aspergillus nidulans) | EC50 at 24 h [6] | EC50 at 24 h [7] | hemolysis at 1 h, 15.6 ug/ml [8] | hemolysis at 1 h, 31.3 ug/ml [9] | hemolysis at 1 h, 125 ug/ml [10] | selectivity ratio [11] | selectivity ratio [12] | selectivity ratio [13] | selectivity ratio [14] | selectivity ratio [15] | selectivity ratio [16] | selectivity ratio [17] | also measured
CCCCCC(O)(Cn1cncn1)c1ccc(Cl)cc1Cl (configuration not stated) | 0.73 µM (≈ 0.24 µg/mL) | 5.9 µM (≈ 1.94 µg/mL) | 3 µM (≈ 0.985 µg/mL) | 5.9 µM (≈ 1.94 µg/mL) | 3 µM (≈ 0.985 µg/mL) | < 0.09 µM | 11.9 µM (≈ 3.91 µg/mL) | 1.5 µM (≈ 0.492 µg/mL) | 33 mg/L (≈ 101 µM) | > 31.3 mg/L | 0% | 90.5% | 100% | 138 | 16 | 130 | 34 | 17 | 17 | 17 | selectivity ratio [18]: 34; selectivity ratio [19]: 32; selectivity ratio [20]: 16; selectivity ratio [21]: 8; selectivity ratio [22]: 8; selectivity ratio [23]: 69; selectivity ratio [24]: 8; selectivity ratio [25]: 8; hemolysis at 1 h, 62.5 ug/ml (in vitro): 100%; selectivity ratio [26]: 69; selectivity ratio [27]: 65; selectivity ratio [28]: 1100; selectivity ratio [29]: 1040
CCCCC(O)(Cn1cncn1)c1ccc(Cl)cc1Cl (configuration not stated) [HEXACONAZOLE] | 0.76 µM (≈ 0.239 µg/mL) | 12.4 µM (≈ 3.9 µg/mL) | 6.2 µM (≈ 1.95 µg/mL) | 6.2 µM (≈ 1.95 µg/mL) | 3.1 µM (≈ 0.974 µg/mL) | < 0.1 µM | 12.4 µM (≈ 3.9 µg/mL) | 0.76 µM (≈ 0.239 µg/mL) | > 31.3 mg/L | > 31.3 mg/L | 0% | 0% | 100% | 130 | 8 | 130 | 16 | 16 | 16 | 4 | selectivity ratio [18]: 32; selectivity ratio [19]: 32; selectivity ratio [20]: 8; selectivity ratio [21]: 8; selectivity ratio [22]: 8; selectivity ratio [23]: 130; selectivity ratio [24]: 32; selectivity ratio [25]: 32; hemolysis at 1 h, 62.5 ug/ml (in vitro): 59%; selectivity ratio [26]: 522; selectivity ratio [27]: 522; selectivity ratio [28]: 1040; selectivity ratio [29]: 1040
CCCCCCCCC(O)(Cn1cncn1)c1ccc(F)cc1F (configuration not stated) | 5.8 µM (≈ 1.96 µg/mL) | 11.6 µM (≈ 3.91 µg/mL) | 5.8 µM (≈ 1.96 µg/mL) | 5.8 µM (≈ 1.96 µg/mL) | 5.8 µM (≈ 1.96 µg/mL) | ≤ 0.18 µM | 92.8 µM (≈ 31.3 µg/mL) | 1.4 µM (≈ 0.472 µg/mL) | 12 mg/L (≈ 35.6 µM) | 13 mg/L (≈ 38.5 µM) | 66.7% | 68.4% | 97.1% | 6 | 3 | 7 | 6 | 6 | 6 | 6 | selectivity ratio [18]: 6; selectivity ratio [19]: 7; selectivity ratio [20]: 7; selectivity ratio [21]: 0.4; selectivity ratio [22]: 0.4; selectivity ratio [23]: 25; selectivity ratio [24]: 2; selectivity ratio [25]: 2; hemolysis at 1 h, 62.5 ug/ml (in vitro): 69%; selectivity ratio [26]: 50; selectivity ratio [27]: 54; selectivity ratio [28]: 200; selectivity ratio [29]: 217
CCCCCC(O)(Cn1cncn1)c1ccccc1F (configuration not stated) | 14.1 µM (≈ 3.91 µg/mL) | > 113 µM | 3.5 µM (≈ 0.971 µg/mL) | 3.5 µM (≈ 0.971 µg/mL) | 14.1 µM (≈ 3.91 µg/mL) | 0.43 µM (≈ 0.119 µg/mL) | 28.1 µM (≈ 7.79 µg/mL) | 1.7 µM (≈ 0.471 µg/mL) | 37 mg/L (≈ 133 µM) | > 31.3 mg/L | 0% | 0% | 20.7% | 9 | 1 | 8 | 38 | 77 | 38 | 38 | selectivity ratio [18]: 9; selectivity ratio [19]: 8; selectivity ratio [20]: 32; selectivity ratio [21]: 5; selectivity ratio [22]: 4; selectivity ratio [23]: 77; selectivity ratio [24]: 9; selectivity ratio [25]: 8; hemolysis at 1 h, 62.5 ug/ml (in vitro): 0%; selectivity ratio [26]: 617; selectivity ratio [27]: 522; selectivity ratio [28]: 308; selectivity ratio [29]: 261
